Laboratory results: ChEMBL document CHEMBL1124979, “4-Heterocyclyloxy-2H-1-benzopyran potassium channel activators” (1990)

Columns and labels:
Rattus norvegicus [1] = assay: Antihypertensive activity measured by maximum fall in the mean blood pressure after an oral administration of 1 mg/kg in spontaneously hypertensive rats; NS= Did not lower the blood pressure significantly; format: functional, organism-based; set-up: dose 1 mg/kg
Procedure, shortened: (§1)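 Conscious, unrestrained male spontaneously hypertensive rats (Okamoto strain, 280-330 g, blood pressure >180 mmHg), N ≥ 3, given a single 1 mg/kg oral screening dose. Mean arterial pressure was recorded directly via an aortic catheter from 1 h before to 3.5 h after dosing. The value is the mean of the maximum individual falls over 3.5 h; a fall under 18 mmHg counted as not significant.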

Rattus norvegicus [2] = assay: Antihypertensive activity measured by maximum fall in the mean blood pressure after an oral administration of 1 mg/kg in spontaneously hypertensive rats; format: functional; procedure, shortened: as §1
Rattus norvegicus [3] = species: Rattus norvegicus; assay: Dose required to reduce mean blood pressure by 30 mmHg in spontaneously hypertensive rats; format: functional
Procedure, shortened: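 Conscious male Okamoto SHR (280-330 g, baseline pressure >180 mmHg) fitted with an aortic catheter for continuous direct recording of mean arterial pressure over 3.5 h. Compounds active at the 1 mg/kg oral screen were given orally at 2-4 additional doses. Mean maximal falls were regressed linearly against log dose to derive ED30, the dose in […] lowering pressure by 30 mmHg.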

[4] = Rattus norvegicus, Blood, read-out: ED30

Compound | BP (Rattus norvegicus [1]) | BP (Rattus norvegicus [2]) [mmHg] | other results
CC1(C)Oc2ccc(C#N)cc2[C@@H](n2[nH]c(=O)ccc2=O)[C@@H]1O | Not significant |  | 
COC(=O)c1ccc2c(c1)[C@@H](Oc1ccnc(O)c1)[C@H](O)C(C)(C)O2 | Not significant |  | 
CC1(C)Oc2ccc(C#N)cc2[C@@H](Oc2ccnc(O)c2)[C@@H]1O |  | 104 | ED30 (Rattus norvegicus [3]; [4]): 0.006 mg/kg
CC1(C)Oc2ccc(Br)cc2C(Oc2ccc(=O)[nH]n2)C1O (stereo unspecified) | Not significant |  | 
CC1(C)Oc2ccc(C#N)cc2[C@H](Oc2ccc(=O)[nH]n2)[C@H]1O | Not significant |  | 
CC(=O)OC1C(Oc2ccc(=O)[nH]n2)c2cc(C#N)ccc2OC1(C)C (stereo unspecified) |  | 97 | 
CC1(C)Oc2ccc(C#N)cc2C(n2ccc(N)nc2=O)[C@@H]1O (stereo partly specified) | Not significant |  | 
CC1(C)Oc2ccc(C#N)cc2[C@@H](Oc2cccnc2O)[C@@H]1O | Not significant |  | 
CC1(C)Oc2ccc(C#N)cc2C(Oc2ccc(=O)[nH]n2)C1O (stereo unspecified) |  | 129 | ED30 (Rattus norvegicus [3]; [4]): 0.014 mg/kg
CC1(C)Oc2ccc(C#N)cc2[C@@H](Oc2ccc(O)nc2)[C@@H]1O |  | 23 | 
CC1(C)Oc2ccc(C#N)cc2[C@@H](Oc2ccc(S)nn2)[C@@H]1O | Not significant |  | 
CC1(C)Oc2ccc(C#N)cc2[C@@H](n2ccc(O)cc2=O)[C@@H]1O |  | 28 | 
COC(=O)c1ccc2c(c1)C(Oc1ccc(=O)[nH]n1)C(O)C(C)(C)O2 (stereo unspecified) |  | 18 | 
CCn1nc(O[C@@H]2c3cc(C#N)ccc3OC(C)(C)[C@H]2O)ccc1=O |  | 127 | ED30 (Rattus norvegicus [3]; [4]): 0.02 mg/kg
CC1(C)C=C(Oc2ccc(S)nn2)c2cc(C#N)ccc2O1 | Not significant |  | 
Cn1nc(O[C@@H]2c3cc(C#N)ccc3OC(C)(C)[C@H]2O)ccc1=O (stereo in doubt; 22a) |  |  | BP (Rattus norvegicus [2]; 1 mg/kg): 151 mmHg; ED30 (Rattus norvegicus [3]): 0.013 mg/kg
Cn1nc(OC2=CC(C)(C)Oc3ccc(C#N)cc32)ccc1=O | Not significant |  | 

Compound | BP (Rattus norvegicus [1]) | BP (Rattus norvegicus [2]) [mmHg] | other results
CC1(C)Oc2ccc(C#N)cc2C(n2ccc(N)cc2=O)[C@@H]1O (stereo partly specified) | Not significant |  | 
CC1(C)Oc2ccc(C(N)=S)cc2C(Oc2ccc(=O)[nH]n2)C1O (stereo unspecified) | Not significant |  | 
CC(C)n1nc(O[C@@H]2c3cc(C#N)ccc3OC(C)(C)[C@H]2O)ccc1=O |  | 32 | 
CC1(C)Oc2ccc([N+](=O)[O-])cc2[C@@H](Oc2ccnc(O)c2)[C@@H]1O |  | 117 | ED30 (Rattus norvegicus [3]; [4]): 0.013 mg/kg
CC1(C)Oc2ccc(C#N)cc2[C@@H](Oc2cccnc2N)[C@@H]1O | Not significant |  | 
Cn1ccc(O[C@@H]2c3cc(C#N)ccc3OC(C)(C)[C@H]2O)cc1=O |  | 83 | 
CC1(C)Oc2ccc(C(=N)S)cc2[C@@H](Oc2ccnc(O)c2)[C@@H]1O | Not significant |  | 
CC(=O)Oc1ccn(C2=CC(C)(C)Oc3ccc(C#N)cc32)c(=O)c1 |  | 28 | 
CC1(C)Oc2ccc(C#N)cc2C(n2nc(N)ccc2=O)[C@@H]1O (stereo partly specified) |  | 39 | 
CC1(C)C=C(Oc2ccc(=O)[nH]n2)c2cc(C#N)ccc2O1 | Not significant |  | 
CC1(C)C=C(n2ccc(O)cc2=O)c2cc(C#N)ccc2O1 |  | 19 | 
Cn1nc(O[C@H]2c3cc(C#N)ccc3OC(C)(C)[C@@H]2O)ccc1=O |  | 19 | 
CC1(C)Oc2ccc(C#N)cc2[C@@H](Oc2cc(O)ncn2)[C@@H]1O | Not significant |  | 
CC1(C)Oc2ccc([N+](=O)[O-])cc2C(Oc2ccc(=O)[nH]n2)C1O (stereo unspecified) |  | 78 | 
CC1(C)Oc2ccc(C#N)cc2C(N2CCCC2=O)C1O (stereo unspecified) [CROMAKALIM] |  | 78 | ED30 (Rattus norvegicus [3]; [4]): 0.11 mg/kg
CC1(C)C=C(Oc2ccnc(O)c2)c2cc(C#N)ccc2O1 | Not significant |  | 
Cn1nc(O[C@@H]2c3cc(C#N)ccc3OC(C)(C)[C@H]2O)ccc1=O (stereo in doubt; 14a) |  |  | BP (Rattus norvegicus [2]; 1 mg/kg): 124 mmHg; ED30 (Rattus norvegicus [3]; [4]): 0.018 mg/kg
